In the library only some 4.7% were active in any assay of this set; here they are far more common.
Mdm2-MdmX inh: disrupts the human Mdm2-MdmX interaction; 330,000 compounds, 3% hits; SaOS-2 split-luciferase Mdm2/MdmX complementation, luminescence; AID 485346; inhibition, % at 8 µM;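 active = inhibition of at least 50% at 8 µM in the primary screen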
Target sequence (O15151 whole entry, looked up): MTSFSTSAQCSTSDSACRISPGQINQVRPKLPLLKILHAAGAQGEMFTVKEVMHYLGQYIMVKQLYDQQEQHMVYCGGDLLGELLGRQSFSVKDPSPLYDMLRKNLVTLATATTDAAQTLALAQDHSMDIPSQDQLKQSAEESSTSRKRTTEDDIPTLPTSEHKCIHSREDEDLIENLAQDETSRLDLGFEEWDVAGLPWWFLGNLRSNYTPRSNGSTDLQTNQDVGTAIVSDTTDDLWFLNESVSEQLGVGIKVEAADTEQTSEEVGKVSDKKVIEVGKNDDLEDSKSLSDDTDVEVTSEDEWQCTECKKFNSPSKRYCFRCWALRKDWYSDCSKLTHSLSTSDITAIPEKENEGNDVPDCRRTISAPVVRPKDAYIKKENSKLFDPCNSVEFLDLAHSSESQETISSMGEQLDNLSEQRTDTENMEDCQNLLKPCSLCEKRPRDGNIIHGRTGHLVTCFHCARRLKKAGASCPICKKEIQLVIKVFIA
Target sequence (Q00987 whole entry, looked up): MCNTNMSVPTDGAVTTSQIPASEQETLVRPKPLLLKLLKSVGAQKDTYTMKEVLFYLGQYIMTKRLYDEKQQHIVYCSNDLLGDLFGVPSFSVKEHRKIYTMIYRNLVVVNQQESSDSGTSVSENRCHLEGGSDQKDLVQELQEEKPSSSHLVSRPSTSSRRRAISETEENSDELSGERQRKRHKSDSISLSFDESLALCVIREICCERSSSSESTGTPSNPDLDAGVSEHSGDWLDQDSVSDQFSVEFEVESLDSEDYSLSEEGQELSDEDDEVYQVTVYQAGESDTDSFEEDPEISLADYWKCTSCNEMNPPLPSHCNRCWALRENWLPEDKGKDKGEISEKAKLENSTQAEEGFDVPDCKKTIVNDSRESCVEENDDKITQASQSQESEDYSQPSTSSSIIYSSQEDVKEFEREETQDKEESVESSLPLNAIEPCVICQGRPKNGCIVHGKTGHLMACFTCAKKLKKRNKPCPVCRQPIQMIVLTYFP
Jurkat NFkB inh: inhibitors of the PMA/ionomycin-induced NF-kB reporter in Jurkat cells; PMA/ionomycin-induced NF-kB luciferase reporter, luminescence; inhibition, % at 4 µM; 330,000 compounds, 0.53% hits; AID 435003; in the data active = inhibition above about 50%
IMP-1 inh: inhibitors of Pseudomonas aeruginosa IMP-1 metallo-beta-lactamase; purified IMP-1, nitrocefin hydrolysis, epi-absorbance fluorescence; AID 1556; 290,000 compounds, 0.45% hits; inhibition, % at 5.6 µM;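 active = inhibition above the mean plus 3 SD of all compounds in the same screening run, cut at about 4.5% in these data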;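 note: 0% = IMP-1 with DMSO and 100% = DMSO wells lacking enzyme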
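System: purified recombinant IMP-1 beta-lactamase. Medium: Zinc- and detergent-supplemented HEPES buffer, pH 7.1. Compound: one 5.6 µM dose […]. Schedule: 15 min preincubation plus 25 min reaction at 25 °C. Technique: Epi-absorbance fluorescence, 480 nm excitation, 530 nm emission.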
697 NFkB inh: lowers PMA/ionomycin-induced NF-kB signal in 697 B cells | inhibition, % at 4 µM | 697 B-cell NF-kB luciferase reporter, 16 h | AID 435022 | 330,000 compounds, 0.33% hits; in the data active = inhibition above about 35%
aSyn 5UTR inh: 5' untranslated region of α-synuclein, MLPCN primary screen | alpha-synuclein 5'UTR reporter, inhibitor activity | inhibition, % (tested at 7.5 µM) | 300,000 compounds, 0.82% hits; in the data active = inhibition above about 60%; inconclusive = no clear call, values can overlap the other calls;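 note: H4 neuroglioblastoma cells stably carrying SNCA 5'UTR luciferase fusion; 0% = DMSO wells and 100% = positive control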
VIM-2 inh: blocks Pseudomonas aeruginosa VIM-2 metallo-beta-lactamase; purified VIM-2, nitrocefin hydrolysis, epi-absorbance fluorescence; inhibition, % at 5.6 µM; 290,000 compounds, 0.89% hits;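 active = inhibition above the mean of all tested compounds plus 3 SD, cutoff set per screening run, cut at about 7.5% in these data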;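 note: red hydrolysis product quenches plate fluorescence so inhibitors raise well fluorescence; 0% = enzyme with DMSO and 100% = DMSO without enzyme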
Jurkat NFkB conf: lowers PMA/ionomycin-induced NF-kB signal in Jurkat cells. shares compounds with Jurkat NFkB inh. Jurkat NF-kB luciferase, 16 h. inhibition, % at 4 µM. 2,700 compounds, 27% hits. AID 435020;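 active = inhibition reaching about 45% at 4 µM in either replicate, limit read from the data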;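 note: plate controls were PMA/ionomycin stimulated DMSO wells for no effect and unstimulated DMSO wells for full effect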
Mdm2-MdmX conf: confirmation of human Mdm2/MdmX interaction inhibitors; AID 489028; inhibition, % at 8 µM; Mdm2-MdmX binding, luminescent assay; 10,000 compounds, 55% hits; shares compounds with Mdm2-MdmX inh; in the data active = inhibition above about 40%
FLuc counter: full-length luciferase inhibition in Mdm2/MdmX counter-screen; inhibition, % at 8 µM; 6,200 compounds, 77% hits; SaOS-2 full-length luciferase counterscreen, luminescence; shares compounds with Mdm2-MdmX inh;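 active = mean inhibition at 8 µM reaching about 37%, which flags the compound as non-specific, limit read from the data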;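 note: p53-null SaOS-2 cells with luciferase driven by a doxycycline-inducible promoter; compound on cells about two nights before reading with doxycycline added after day one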
Starred values were filed as active, the others as inactive; ? = inconclusive; / = not tested or not shown.

SMILES	Mdm2-MdmX inh	Jurkat NFkB inh	IMP-1 inh	697 NFkB inh	aSyn 5UTR inh	VIM-2 inh	Jurkat NFkB conf	Mdm2-MdmX conf	FLuc counter
CC(C)Oc1ccc2c(=O)c(-c3ccccc3)coc2c1	-268.9	-185.3	-0.8	-211.2	-24.5	-1.1	-82.7	/	/
CCOc1ccccc1C(=O)Nc1ccc2nc(N3CCN(c4ncccn4)CC3)cc(C)c2c1	95.8*	70.2*	-2.7	-49.4	/	-3.2	43.7	84.2*	51.1*
COc1ccc(/C=N\NC(=O)c2ccccc2F)cc1COc1ccc(F)cc1F	57.9*	61.2*	-1.4	-6.3	-0.7	-1.9	43.7	76.1*	65.7*
Clc1ccc2c(Cl)c(-c3nnc(-c4ccccc4)o3)sc2c1	/	/	-0.7	/	/	0.1	/	/	/
O=S1(=O)C=C(Sc2nc3cc(Cl)ccc3o2)c2ccccc21	96.8*	96.6*	-1.1	-185.1	54.6	-4.8	90.4*	96.0*	51.2*
O=c1c2cc(Br)ccc2nc2n1CCCCC2	2.5	-14.3	-1.1	-5.2	-22.5	-1.2	/	/	/
Cc1ccccc1SCC(=O)N/N=C/c1ccc(F)cc1	-10.6	13.6	-1.1	-1.3	-4.2	-3.4	/	/	/
CCOC(=O)C1=CN(Cc2cccc(F)c2)S(=O)(=O)NC1c1ccccc1 (configuration not stated)	-3.4	/	/	3.1	/	/	/	/	/
COC(=O)c1ccc2nc(Nc3nc4c(F)cc(F)cc4s3)sc2c1	87.9*	63.2*	-5.2	-3.3	-11.7	-2.5	92.1*	37.4	/
Cc1ccc(COc2ccccc2-c2cc(C(=O)N/N=C/c3cccnc3)[nH]n2)cc1	55.3*	53.5*	-3.8	-12.2	-76.7	-3.6	-1.5	58.6*	71.7*
O=C(Nc1ccccn1)c1cc2cc([N+](=O)[O-])ccc2s1	31.3	-155.6	-1.4	-9.9	-158.2	-2.6	-94.7	/	/
CC1=Nc2ccc(C)c3nc(C)cc(c23)N1c1ccc(C)cc1	35.5	0.5	-1.6	-38.7	28.5	2.5	/	/	/
CCOc1cccc2cc(-c3csc(NC(=O)CCC(=O)NCCCN4CCC(C)CC4)n3)c(=O)oc12	-58.8	-185.1	0.4	-99.4	-76.2	4.5	-70.8	/	/
COCCN(C(=O)COC(=O)c1cc2c(s1)CCCC2)c1c(N)n(Cc2ccccc2)c(=O)[nH]c1=O	-9.7	14.1	/	10.1	3.1	/	/	/	/
COc1ccc(NC(=O)CN2C(=O)NC(CC(C)C)C2=O)cc1S(=O)(=O)N1CCOCC1 (configuration not stated)	-3.0	3.1	/	1.5	/	/	/	/	/
COc1ccc2c(c1OC)CN1CCc3cc4c(cc3[C@@H]1[C@@H]2O)OCO4	16.9	4.0	-3.7	-10.6	-69.1	-2.2	/	/	/
CCn1cc(C(=O)O)c(=O)c2cnc(N3CCN(C(=S)Nc4ccc(F)cc4)CC3)nc21	19.9	6.8	-0.6	8.0	-8.7	-1.4	/	/	/
COc1ccc(-c2coc3cc4oc(=O)c5ccccc5c4cc23)cc1F	75.0*	73.3*	2.0	-59.7	81.1*	1.0	2.9	55.2*	57.9*
COc1ccc(C2=Nn3c([n+](C)c4ccccc43)SC2)cc1	60.4*	54.0*	-4.0	24.6	1.8	1.5	63.5*	38.2	/
CCCc1cc(C(=O)Nc2nccs2)cs1	-157.9	-165.7	-1.2	-87.5	-57.3	-2.7	-109.2	/	/
CC(OC(=O)c1c[nH]c2ccccc12)C(=O)N1CCCC1 (configuration not stated)	-2.3	5.9	/	-12.8	/	/	/	/	/
CCOc1ccccc1NC(=O)CN(c1ccc(OC)cc1)S(=O)(=O)c1c(C)noc1C	58.5*	65.1*	-4.0	-43.8	59.3	1.0	44.4	56.5*	60.0*
CC(C)(C)OC(=O)NCc1ccc(NC(=O)c2nc[nH]c2C(=O)NCCNC(=O)c2[nH]cnc2C(=O)Nc2ccc(CNC(=O)OC(C)(C)C)cc2)cc1	74.1*	62.2*	/	15.2	/	/	35.2	23.8	/
COc1ccc(-c2csc(NC(=O)C3CCN(c4ncnc5sc(C)c(C)c45)CC3)n2)cc1OC	68.2*	53.5*	/	-5.7	22.5	/	39.0	67.8*	45.2*
COc1cccc(N2CCN(C(=O)c3ccc(CS(=O)c4ccccc4C)o3)CC2)c1 (configuration not stated)	50.9*	55.5*	-1.6	-16.8	108.0*	-1.4	35.8*	50.5*	73.8*
SMILES	Mdm2-MdmX inh	Jurkat NFkB inh	IMP-1 inh	697 NFkB inh	aSyn 5UTR inh	VIM-2 inh	Jurkat NFkB conf	Mdm2-MdmX conf	FLuc counter
CCOc1ccc2nc3cc(NCc4ccc(OC)cc4)ccc3c(N)c2c1	96.7*	100.1*	-1.3	-28.7	108.6*	-1.4	14.6	84.7*	15.4
COc1ccccc1/C=N/NC(=O)c1cccc(OC(F)(F)C(F)F)c1	12.5	-7.8	-3.6	-6.9	-17.2	-4.1	/	/	/
CCN(CCn1cccn1)Cc1nc(Cc2cccc(F)c2)no1	-0.9	0.3	-2.1	13.3	11.7	-3.4	/	/	/
Cn1c2ccccc2c(=O)c2c(=O)n(C3CCCCCC3)c(C3CCCCC3)nc21	/	/	0.6	/	13.7	-3.8	/	/	/
Cc1ccc(SC[C@H](Cc2ccccc2)N2CC[C@@H](NC(=O)OCc3ccccc3)CCC2=O)cc1	20.2	4.3	-2.9	10.7	2.9	-1.5	/	/	/
CC(C)(C)c1ccc(-c2n[nH]c(=S)n2CC2CCCO2)cc1 (configuration not stated)	11.7	16.3	-2.8	-12.4	-10.1	-0.1	/	/	/
O=C1CCCc2nc3c(cc21)C(O)Oc1c-3ccc2ccccc12 (configuration not stated)	-8.4	-156.0	-2.0	-207.7	-117.7	-1.2	-66.2	/	/
Cc1ccc(NC(=O)c2cc3ccccc3oc2=O)cc1S(=O)(=O)N(C)C	89.0*	55.7*	-1.5	-48.4	72.9*	-2.5	90.7*	94.0*	25.9
CCCCCCCCCCn1c2c(c(=N)c3c1CCC3)CCC2	98.0*	82.2*	-2.7	0.4	71.2*	-2.6	75.0*	94.9*	5.5
CCOC(=O)c1c(C)[nH]c(C(=O)OCc2ccccc2F)c1C	-237.9	-166.1	-0.4	-196.0	-110.3	0.4	-115.0	/	/
Cc1ccc(N/C(N)=N/c2nc(CSc3nnc(C)s3)cc(=O)[nH]2)c(C)c1	60.0*	71.6*	0.0	-5.5	83.5*	2.2	52.5*	55.6*	67.8*
Fc1ccc2c(Cl)c(-c3nnc(-c4cccs4)o3)sc2c1	84.2*	-162.6	-2.2	-237.7	-177.7	-1.3	-90.7	-138.2	/

Screening results deposited in PubChem BioAssay by several laboratories.
